An excerpt weighted towards active compounds, which were near 5.8% of everything screened.
KDM4C inh = blocks human GASC-1 (KDM4C) demethylase activity; hit rate 0.15% among 96,000; inhibition, % at 12.5 µM; AID 720574; GST-KDM4C 2-372, H3K9me3 peptide, LANCE TR-FRET;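 active = mean replicate inhibition above about 25%, with at least 55% of replicates also reaching it, limit read from the data, passing the limit was not always enough; inconclusive = only one of those two conditions met; inactive = neither condition met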
Target sequence (Q9H3R0 2-372 limits assumed): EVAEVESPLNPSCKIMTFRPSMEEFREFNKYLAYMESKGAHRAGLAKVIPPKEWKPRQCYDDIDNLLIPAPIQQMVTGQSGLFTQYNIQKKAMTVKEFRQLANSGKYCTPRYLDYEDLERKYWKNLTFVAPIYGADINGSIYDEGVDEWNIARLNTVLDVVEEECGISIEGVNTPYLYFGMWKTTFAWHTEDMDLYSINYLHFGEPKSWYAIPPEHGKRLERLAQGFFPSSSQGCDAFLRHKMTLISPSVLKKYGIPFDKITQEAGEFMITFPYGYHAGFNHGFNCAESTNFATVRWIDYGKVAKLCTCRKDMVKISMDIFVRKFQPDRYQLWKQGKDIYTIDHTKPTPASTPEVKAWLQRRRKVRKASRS
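System: N-terminal GST-fused human GASC-1 (KDM4C) fragment, residues 2-372 / Amount: 10 nM GST-KDM4C in enzyme reaction / Also added: H3K9me3 peptide with Fe(II)/2OG / Times: 30 min demethylation and 1 h detection at room temperature / Signal: LANCE TR-FRET / Read-out basis: Fall in 671/618 emission ratio as inhibition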
IDH1 mut inh = inhibitors of human IDH1 R132H; inhibition, % at 10 µM; AID 624101; hit rate 0.18% among 70,000; IDH1 R132H reductase, diaphorase/resazurin fluorescence, 60 min; O75874; in the data active = inhibition above about 34%; inconclusive = no clear call, values can overlap the other calls; inactive = below about 11%
Target sequence (O75874 whole entry R132H): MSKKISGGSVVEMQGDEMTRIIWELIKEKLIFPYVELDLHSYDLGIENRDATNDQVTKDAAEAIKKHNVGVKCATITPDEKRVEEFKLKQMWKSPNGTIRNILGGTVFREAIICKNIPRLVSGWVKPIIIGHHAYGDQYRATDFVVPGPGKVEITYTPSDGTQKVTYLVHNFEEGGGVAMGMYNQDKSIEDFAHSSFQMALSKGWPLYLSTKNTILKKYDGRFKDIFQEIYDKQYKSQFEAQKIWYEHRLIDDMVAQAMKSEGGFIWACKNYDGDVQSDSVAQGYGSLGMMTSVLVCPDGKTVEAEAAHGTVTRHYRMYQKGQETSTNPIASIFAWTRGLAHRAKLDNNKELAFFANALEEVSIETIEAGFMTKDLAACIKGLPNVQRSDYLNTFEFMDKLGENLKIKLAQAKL
Pf Dd2 growth = blocks growth of Plasmodium falciparum Dd2 parasites | P. falciparum Dd2 growth, SYBR Green, 72 h; stronger effect = lower value | activity change, % at 10 µM | hit rate 2.3% among 94,000; in the data active = activity change below about -80%; inconclusive = no clear call, values can overlap the other calls
T cruzi growth-1 = blocks T. cruzi growth in NIH3T3 culture; T. cruzi beta-gal in NIH3T3, GalScreen luminescence, 90 h; hit rate 5.9% among 77,000; inhibition, % at 8.34 µM;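 active = mean inhibition above about 93%, with at least 55% of replicates each passing it, limit read from the data, passing the limit was not always enough; inconclusive = only one of those two conditions holds; inactive = neither condition holds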
T cruzi growth-2 = blocks T. cruzi growth in NIH3T3 host cells; hit rate 72% among 5,600; shares compounds with T cruzi growth-1; AID 651739; T. cruzi beta-gal in NIH3T3, GalScreen luminescence, 90 h; inhibition, % at 8.35 µM;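 active = mean replicate inhibition above about 95% and at least 55% of replicates individually reaching it, limit read from the data; inconclusive = only one of the two criteria is met; inactive = neither criterion is met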
T cruzi growth-3 = blocks T. cruzi growth in NIH3T3 host cells. AID 651740. T. cruzi beta-gal in NIH3T3, GalScreen luminescence, 90 h. hit rate 21% among 5,600. inhibition, % at 2.09 µM. shares compounds with T cruzi growth-1;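 active = mean inhibition above about 95%, with at least 55% of replicates also reaching it, limit read from the data; inconclusive = meets just one of the two conditions; inactive = meets neither condition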
NIH3T3 tox = NIH/3T3 (mouse) viability loss | shares compounds with T cruzi growth-1 | NIH/3T3 viability, CellTiter-Glo ATP luminescence, 90 h | cytotoxicity (signal decrease), % at 8.35 µM | hit rate 14% among 5,600;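 active = mean signal decrease across replicates above about 35% based on untreated-well scatter, with enough replicates individually passing, limit read from the data; inconclusive = no rule stated though some were filed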
3T3 cytotox 2 = cytotoxicity in mouse NIH/3T3 fibroblasts | inhibition, % at 24.9 µM | AID 651744 | hit rate 56% among 5,600 | NIH/3T3 viability, CellTiter-Glo ATP luminescence, 90 h | shares compounds with T cruzi growth-1;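 active = mean loss of cell viability signal at or above a set limit, and enough replicates individually reaching it; inconclusive = meets only the mean limit or only the replicate share; inactive = meets neither condition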
Large screens that a line does not name were inactive (follow-up assays come after a bar, where shown).

COc1ccc(-c2ccc3c(c2)O[C@@H](CN(C)C(=O)c2ccccc2F)[C@H](C)CN([C@H](C)CO)S3(=O)=O)cc1	T cruzi growth-1 114 | T cruzi growth-2 105 | T cruzi growth-3 inactive | NIH3T3 tox 40 | 3T3 cytotox 2 70
C[C@@H]1CN([C@@H](C)CO)C(=O)c2cccc(NC(=O)Nc3ccc(C(F)(F)F)cc3)c2O[C@@H]1CN(C)Cc1ccc(Cl)c(Cl)c1	T cruzi growth-1 inconclusive | T cruzi growth-2 108 | T cruzi growth-3 inactive | NIH3T3 tox inactive | 3T3 cytotox 2 100
O=C(C[C@H]1CC[C@@H]2[C@H](COC[C@H](O)CN2CCc2ccccc2)O1)NCc1ccc(Oc2ccccc2)cc1	T cruzi growth-1 102.7 (no result: IDH1 mut inh) | T cruzi growth-2 101.7 | T cruzi growth-3 inactive | NIH3T3 tox inactive | 3T3 cytotox 2 106.6
O=C(C1CCC1)N1CCCCN2[C@H](CO)[C@@H](c3ccc(C#CC4(O)CCCC4)cc3)[C@@H]2C1	none (no result: IDH1 mut inh)
COc1ccc2c3c([nH]c2c1)[C@@H](CO)N(C(C)=O)CC31CCN(C(=O)Nc2ccc(F)cc2)CC1	none (no result: IDH1 mut inh, T cruzi growth-1)
COc1ccc(S(=O)(=O)Nc2ccc3c(c2)CC(=O)N([C@H](C)CO)C[C@@H](C)[C@H](CN(C)Cc2ccc(C(F)(F)F)cc2)O3)cc1	T cruzi growth-1 inconclusive | T cruzi growth-2 102 | T cruzi growth-3 inactive | NIH3T3 tox inactive | 3T3 cytotox 2 59
CN(C)C(=O)c1cccc(-c2ccc([C@H]3[C@@H](CO)N4CCCCN(C(=O)C5CCCC5)C[C@H]34)cc2)c1	T cruzi growth-1 103 (no result: KDM4C inh, IDH1 mut inh) | T cruzi growth-2 98 | T cruzi growth-3 inactive | NIH3T3 tox inactive | 3T3 cytotox 2 inactive
C[C@H](CO)N1C[C@H](C)[C@@H](CN(C)C(=O)Nc2ccc3c(c2)OCO3)Oc2cc(C3=CCCC3)ccc2S1(=O)=O	T cruzi growth-1 114 | T cruzi growth-2 96 | T cruzi growth-3 inactive | NIH3T3 tox inactive | 3T3 cytotox 2 inactive
C[C@H](CO)N1C[C@H](C)[C@@H](CN(C)CC2CCCCC2)Oc2ccc(NC(=O)Cc3cn(C)c4ccccc34)cc2CC1=O	none
CC(C)CC#Cc1ccc2c(c1)O[C@@H](CN(C)C(=O)CC1CC1)[C@@H](C)CN([C@@H](C)CO)S2(=O)=O	none (no result: T cruzi growth-1)
O=C(NCC[C@H]1CC[C@H](NS(=O)(=O)c2cccc(Cl)c2)[C@@H](CO)O1)c1cnccn1	T cruzi growth-1 144 | T cruzi growth-2 inactive | T cruzi growth-3 inactive | NIH3T3 tox inactive | 3T3 cytotox 2 inactive
O=C(c1ccncc1)N1CC[C@H]2[C@H](CO)Nc3ccc(-c4ccc(F)cc4)cc3[C@H]21	T cruzi growth-1 99 (no result: IDH1 mut inh) | T cruzi growth-2 inactive | T cruzi growth-3 inactive | NIH3T3 tox inactive | 3T3 cytotox 2 inactive
C[C@H]1CN([C@@H](C)CO)C(=O)c2cc(NC(=O)Nc3ccc(F)cc3)ccc2O[C@@H]1CN(C)CC1CC1	Pf Dd2 growth inconclusive (no result: T cruzi growth-1)
Cc1cccc(-c2ccc([C@H]3[C@H]4CN(Cc5cncnc5)CCCCN4[C@H]3CO)cc2)c1	none (no result: IDH1 mut inh)
COc1cccc(S(=O)(=O)N[C@H]2CC[C@@H](CCNC(=O)Cc3ccncc3)O[C@H]2CO)c1	T cruzi growth-1 106 | T cruzi growth-2 inactive | T cruzi growth-3 inactive | NIH3T3 tox inactive | 3T3 cytotox 2 inactive
CO[C@H]1CN(C)C(=O)c2ccc(NC(=O)C3CCCCC3)cc2OC[C@H](C)N(C)C[C@H]1C	none
Cc1cccc(S(=O)(=O)N2CCCCN3[C@H](C2)[C@@H](c2ccc(C#C[C@H](C)O)cc2)[C@@H]3CO)c1	T cruzi growth-1 101 (no result: IDH1 mut inh) | T cruzi growth-2 102 | T cruzi growth-3 inactive | NIH3T3 tox 65 | 3T3 cytotox 2 27
CN(C)C(=O)c1ccc(-c2ccc([C@H]3[C@H](CO)N4CCCCN(C(=O)C5CC5)C[C@@H]34)cc2)cc1	T cruzi growth-1 inconclusive (no result: IDH1 mut inh) | T cruzi growth-2 100 | T cruzi growth-3 inactive | NIH3T3 tox inactive | 3T3 cytotox 2 inactive
C[C@@H]1CN([C@H](C)CO)S(=O)(=O)c2ccc(C3=CCCC3)cc2O[C@@H]1CN(C)Cc1ccccc1	T cruzi growth-1 109 | T cruzi growth-2 100 | T cruzi growth-3 inactive | NIH3T3 tox inactive | 3T3 cytotox 2 107
C[C@H](CO)N1C[C@H](C)[C@H](CN(C)C(=O)c2ccc(F)cc2)Oc2cc(-c3cccc(C#N)c3)ccc2S1(=O)=O	T cruzi growth-1 104 | T cruzi growth-2 inactive | T cruzi growth-3 inactive | NIH3T3 tox inactive | 3T3 cytotox 2 64
COc1ccccc1-c1ccc2c(c1)O[C@@H](CN(C)C)[C@@H](C)CN([C@@H](C)CO)S2(=O)=O	none
COc1ccc(NC(=O)N(C)C[C@@H]2Oc3ccc(NC(=O)CCC(F)(F)F)cc3C(=O)N([C@H](C)CO)C[C@H]2C)cc1	T cruzi growth-1 101 | T cruzi growth-2 inactive | T cruzi growth-3 inactive | NIH3T3 tox inactive | 3T3 cytotox 2 inactive
CCC(=O)Nc1ccc2c(c1)OC[C@@H](C)N(C(=O)C1CC1)C[C@H](C)[C@H](OC)CN(C)C2=O	none (no result: IDH1 mut inh, T cruzi growth-1)
CO[C@H]1CN(C)C(=O)c2cc(NS(=O)(=O)c3cccc(F)c3)ccc2OC[C@H](C)N(Cc2cc(F)ccc2F)C[C@H]1C	T cruzi growth-1 115 | T cruzi growth-2 108 | T cruzi growth-3 inactive | NIH3T3 tox inactive | 3T3 cytotox 2 105
CO[C@H](CN(C)S(=O)(=O)c1ccc(Cl)cc1)[C@H](C)CN(Cc1ccccc1Cl)[C@H](C)CO	T cruzi growth-1 106 | T cruzi growth-2 111 | T cruzi growth-3 inactive | NIH3T3 tox inactive | 3T3 cytotox 2 107
O=C(Nc1ccc(F)cc1)N1CCCCN2[C@H](CO)[C@@H](c3ccc(-c4ccccc4F)cc3)[C@@H]2C1	T cruzi growth-1 112 (no result: KDM4C inh, IDH1 mut inh) | T cruzi growth-2 101 | T cruzi growth-3 104 | NIH3T3 tox inactive | 3T3 cytotox 2 104
CS(=O)(=O)N1[C@H](CO)[C@@H](c2ccc(C#CC3CCCC3)cc2)[C@@H]1C#N	none (no result: IDH1 mut inh)
C[C@H]1CCCCO[C@H](CN(C)S(=O)(=O)c2ccc(Cl)cc2)[C@@H](C)CN([C@@H](C)CO)C(=O)c2cc(NC(=O)c3ccncc3)ccc2O1	none
CCCNC(=O)[C@H]1[C@H](CO)[C@H]2Cn3c(ccc(-c4cccc(OC)c4)c3=O)[C@@H]1N2CCC	none (no result: IDH1 mut inh)
CN(C)C(=O)[C@@H]1[C@@H](CO)[C@@H]2Cn3c(ccc(-c4cccc(F)c4)c3=O)[C@H]1N2CCc1ccccc1	none (no result: IDH1 mut inh)
